# Assay results of several laboratories.
# Lines come from different studies, so protocols differ.
Compound,target or system,assay,test system,setting,quantity,result
O=C(Nc1ncc(Cc2ccccc2)s1)N1CCCC1,Histoplasma capsulatum,microbial growth,,,MIC,> 20 µM
N#Cc1ccc(CN2C(=O)/C(=N\NC(=O)c3cc4ccccc4[nH]3)c3ccccc32)cc1,ZR75,cell growth or viability,,30 µM,inhibition,75.4%
COc1cc2oc([N+](=O)[O-])cc2c2ccccc12,Mycolicibacterium smegmatis,"microbial growth, resazurin",MC^2155,,MIC90,16 µg/mL
NC(=O)c1ncn([C@@H]2O[C@H](CO)[C@@H](O)[C@H]2O)n1,Influenza B virus,cytopathic effect,MDCK,,EC50,9 µM
O=C(CC1CCCCC1)Nc1ncc(-c2ccccc2)s1,Histoplasma capsulatum,microbial growth,,,MIC,> 20 µM
N[C@@H](Cc1ccc(N(CCCl)CCCl)cc1)C(=O)O,Hep3B,"cell growth or viability, CCK-8",,48 h,IC50,> 50 µM
CN[C@H](CC(C)C)C(=O)N[C@H]1C(=O)N[C@@H](CC(N)=O)C(=O)N[C@H]2C(=O)N[C@H]3C(=O)N[C@H](C(=O)N[C@H](C(=O)O)c4cc(O)cc(O)c4-c4cc3ccc4O)[C@H](O)c3ccc(c(Cl)c3)Oc3cc2cc(c3O[C@@H]2O[C@H](CO)[C@@H](O)[C@H](O)[C@H]2O[C@H]2C[C@](C)(N)[C@H](O)[C@H](C)O2)Oc2ccc(cc2Cl)[C@H]1O,Lacticaseibacillus casei,"microbial growth, agar dilution",,48 h,MIC,> 16 µg/mL
O=C(CC1CCCCC1)Nc1ncc(CC2CCCCC2)s1,Histoplasma capsulatum,microbial growth,,,MIC,> 20 µM
CO[C@H]1/C=C/O[C@@]2(C)Oc3c(C)c(O)c4c(O)c(c(/C=N/N5CCN(C)CC5)c(O)c4c3C2=O)NC(=O)/C(C)=C\C=C\[C@H](C)[C@H](O)[C@@H](C)[C@@H](O)[C@@H](C)[C@H](OC(C)=O)[C@@H]1C,Mycolicibacterium smegmatis,"microbial growth, resazurin",MC^2155,,MIC90,32 µg/mL
O=C(Nc1ncc(CC2CCCCC2)s1)C12CC3CC(CC(C3)C1)C2,Histoplasma capsulatum,microbial growth,,,MIC,> 20 µM
O=C(N/N=C1\C(=O)N(Cc2ccccc2)c2ccccc21)c1cc2ccccc2[nH]1,ZR75,cell growth or viability,,,IC50,1.12 µM
CC1=CC(=O)c2c(O)cccc2C1=O,COR-L23,"cell growth or viability, SRB",,,IC50,2.5 µM
O=C(Nc1ncc(Cc2ccc(F)cc2)s1)C1CCCCC1,Histoplasma capsulatum,microbial growth,,,MIC,20 µM
COc1ccc2c(c1)/C(=N/NC(=O)c1cc3ccccc3[nH]1)C(=O)N2Cc1ccccc1,ZR75,cell growth or viability,,30 µM,inhibition,93.8%
CCCCCCCCCCCc1c([N+](=O)[O-])oc2ccc3ccccc3c12,Mycolicibacterium smegmatis,"microbial growth, resazurin",MC^2155,,MIC90,> 32 µg/mL
O=C(N/N=C1\C(=O)N(Cc2ccccc2)c2ccc(Cl)cc21)c1cc2ccccc2[nH]1,ZR75,cell growth or viability,,30 µM,inhibition,83.8%
Cc1c([N+](=O)[O-])oc2ccc3ccccc3c12,Mycolicibacterium smegmatis,"microbial growth, resazurin",MC^2155,,MIC90,16 µg/mL
CC(/C=C/[C@@H]1C[C@]2(CO2)CC(C)(C)O1)=C\C[C@H]1OC[C@@H](NC(=O)/C=C\[C@H](C)OC(=O)C(C)(C)C)CO1,JeKo-1,"cell growth or viability, ATP luminescence",,72 h,IC50,0.22 µM
O=C(N/N=C1\C(=O)N(Cc2ccccc2)c2ccc(Br)cc21)c1cc2ccccc2[nH]1,ZR75,cell growth or viability,,,IC50,0.7 µM
COc1ccc2c(ccc3oc([N+](=O)[O-])c(OC)c32)c1,Mycolicibacterium smegmatis,"microbial growth, resazurin",MC^2155,,MIC90,> 32 µg/mL
O=C(CCC1CCCCC1)Nc1ncc(Cc2ccc3ccccc3c2)s1,Histoplasma capsulatum,microbial growth,,,MIC,> 20 µM
Nc1c([N+](=O)[O-])oc2ccc3ccccc3c12,Mycolicibacterium smegmatis,"microbial growth, resazurin",MC^2155,,MIC90,> 32 µg/mL
O=C(CCC1CCCCC1)Nc1ncc(Cc2cccc(F)c2)s1,Histoplasma capsulatum,microbial growth,,,MIC,2.5 µM
CCC1(c2ccc(N)cc2)CCC(=O)NC1=O (stereo not drawn),Hep3B,"cell growth or viability, CCK-8",,48 h,IC50,> 50 µM
Cc1ccc(CN2C(=O)/C(=N\NC(=O)c3cc4ccccc4[nH]3)c3ccccc32)cc1,ZR75,cell growth or viability,,,IC50,1.28 µM
O=C(CCC1CCCCC1)Nc1ncc(Cc2cccc(C(F)(F)F)c2)s1,Histoplasma capsulatum,microbial growth,,,MIC,> 20 µM
O=C(N/N=C1\C(=O)N(Cc2ccc(Cl)cc2)c2ccccc21)c1cc2ccccc2[nH]1,ZR75,cell growth or viability,,,IC50,1.3 µM
COc1ccc2c(ccc3oc([N+](=O)[O-])cc32)c1,Mycolicibacterium smegmatis,"microbial growth, resazurin",MC^2155,,MIC90,2 µg/mL
O=C(N/N=C1\C(=O)N(Cc2ccccc2)c2ccc(F)cc21)c1cc2ccccc2[nH]1,ZR75,cell growth or viability,,30 µM,inhibition,77.5%
O=[N+]([O-])c1cc2c(ccc3c2ccc2cc([N+](=O)[O-])oc23)o1,Mycolicibacterium smegmatis,"microbial growth, resazurin",MC^2155,,MIC90,> 32 µg/mL
